The record followed here is ChEMBL document CHEMBL1156610, “Synthesis, biological evaluation, and molecular modeling studies of methylene imidazole substituted biaryls as inhibitors of human 17alpha-hydroxylase-17,20-lyase (CYP17)--part II: Core rigidification and influence of substituents at the methylene bridge” (Bioorg Med Chem, 2008).

The target of data set [1] is T1, Steroid 17-alpha-hydroxylase/17,20 lyase (Homo sapiens, UniProt P05093).
T1 sequence (P05093 whole entry): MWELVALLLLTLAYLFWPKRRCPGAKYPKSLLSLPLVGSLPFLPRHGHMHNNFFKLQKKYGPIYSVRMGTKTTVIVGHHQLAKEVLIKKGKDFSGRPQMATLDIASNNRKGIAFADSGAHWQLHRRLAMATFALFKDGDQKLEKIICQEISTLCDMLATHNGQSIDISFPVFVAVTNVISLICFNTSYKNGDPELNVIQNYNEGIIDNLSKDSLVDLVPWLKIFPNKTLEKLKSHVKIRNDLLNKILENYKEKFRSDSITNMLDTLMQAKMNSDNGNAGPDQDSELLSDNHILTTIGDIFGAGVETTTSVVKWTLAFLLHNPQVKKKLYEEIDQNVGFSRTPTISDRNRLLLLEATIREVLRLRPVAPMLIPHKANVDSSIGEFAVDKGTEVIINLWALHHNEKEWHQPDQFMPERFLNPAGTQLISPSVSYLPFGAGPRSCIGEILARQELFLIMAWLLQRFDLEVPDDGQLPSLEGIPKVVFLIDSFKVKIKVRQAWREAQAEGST
Description: Inhibition of human CYP17 expressed in Escherichia coli coexpressed with cytochrome P450 reductase. In outline: (§1)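 Enzyme source: 50,000g sediment from homogenized E. coli coexpressing human CYP17 and cytochrome P450 reductase. Substrate progesterone (25 µM as printed), NADPH cofactor.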

The next data set concerns the target CYP3A4 (Homo sapiens, UniProt P08684). As to the kind of experiment: Inhibition of hepatic CYP3A4 expressed in insect microsomes at 1 uM. It is filed as ADME, Microsome. In outline: (§2)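 Recombinant human enzymes from baculovirus-infected insect cell microsomes, run per supplier protocol. Test concentration 1 µM; values are means of at least three independent tests, standard deviations under 5%.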

The target of the next data set is T2, CYP1A2 (Homo sapiens, UniProt P05177).
T2 sequence (P05177 whole entry): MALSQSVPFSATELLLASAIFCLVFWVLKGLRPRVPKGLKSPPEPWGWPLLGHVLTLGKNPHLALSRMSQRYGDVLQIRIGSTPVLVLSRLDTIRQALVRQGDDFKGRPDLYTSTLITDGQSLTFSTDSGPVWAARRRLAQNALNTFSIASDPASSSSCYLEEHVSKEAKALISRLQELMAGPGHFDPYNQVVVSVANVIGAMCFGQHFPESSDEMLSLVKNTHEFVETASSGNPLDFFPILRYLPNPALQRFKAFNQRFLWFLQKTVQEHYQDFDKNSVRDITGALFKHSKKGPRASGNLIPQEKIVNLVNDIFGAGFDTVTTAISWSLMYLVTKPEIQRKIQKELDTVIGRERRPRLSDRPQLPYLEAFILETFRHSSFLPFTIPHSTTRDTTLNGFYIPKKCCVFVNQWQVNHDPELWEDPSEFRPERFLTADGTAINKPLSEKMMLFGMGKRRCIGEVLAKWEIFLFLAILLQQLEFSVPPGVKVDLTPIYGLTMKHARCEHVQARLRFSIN
Description: Inhibition of hepatic CYP1A2 expressed in insect microsomes at 1 uM. It is filed as ADME, Microsome. In outline: as §2

The target of the next data set is T3, CYP2B6 (Homo sapiens, UniProt P20813).
T3 sequence (P20813 whole entry): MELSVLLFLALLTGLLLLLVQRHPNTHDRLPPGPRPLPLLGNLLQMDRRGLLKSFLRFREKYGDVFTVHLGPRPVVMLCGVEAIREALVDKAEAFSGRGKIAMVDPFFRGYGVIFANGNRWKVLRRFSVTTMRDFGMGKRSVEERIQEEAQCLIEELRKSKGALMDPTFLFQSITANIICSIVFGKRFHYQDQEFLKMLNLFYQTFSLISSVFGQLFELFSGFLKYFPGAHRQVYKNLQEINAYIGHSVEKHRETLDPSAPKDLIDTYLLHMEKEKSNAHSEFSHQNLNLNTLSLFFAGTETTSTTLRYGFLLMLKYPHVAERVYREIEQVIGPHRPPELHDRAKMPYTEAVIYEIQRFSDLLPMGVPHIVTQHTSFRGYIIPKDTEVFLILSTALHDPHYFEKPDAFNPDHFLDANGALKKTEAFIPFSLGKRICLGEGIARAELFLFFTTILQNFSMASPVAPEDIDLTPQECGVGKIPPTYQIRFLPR
Description: Inhibition of hepatic CYP2B6 expressed in insect microsomes at 1 uM. It is filed as ADME, Microsome. In outline:
as §2

The target of another data set is CYP2D6 (Homo sapiens, UniProt P10635). Description: Inhibition of hepatic CYP2D6 expressed in insect microsomes at 1 uM. It is filed as ADME, Microsome. In outline:
as §2

The target of another data set is T4, CYP11B1 (Homo sapiens, UniProt P15538).
T4 sequence (P15538 whole entry): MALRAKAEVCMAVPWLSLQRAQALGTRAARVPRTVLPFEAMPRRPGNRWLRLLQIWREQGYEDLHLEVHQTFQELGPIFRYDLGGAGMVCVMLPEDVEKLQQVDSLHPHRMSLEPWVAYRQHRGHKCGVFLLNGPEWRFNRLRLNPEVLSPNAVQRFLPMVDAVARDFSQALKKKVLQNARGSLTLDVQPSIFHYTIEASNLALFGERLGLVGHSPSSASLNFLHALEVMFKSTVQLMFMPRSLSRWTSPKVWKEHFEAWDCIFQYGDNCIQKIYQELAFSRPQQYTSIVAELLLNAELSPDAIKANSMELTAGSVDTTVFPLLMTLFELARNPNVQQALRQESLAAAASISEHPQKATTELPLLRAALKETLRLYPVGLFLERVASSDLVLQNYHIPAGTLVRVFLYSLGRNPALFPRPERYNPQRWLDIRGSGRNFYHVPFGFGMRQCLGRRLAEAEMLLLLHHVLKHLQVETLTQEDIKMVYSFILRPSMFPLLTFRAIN
As to the kind of experiment: Inhibition of human CYP11B1 at 0.2 uM using [4-14C]-11-dexycorticosterone as a substrate. Conditions: probe [4-14C]-11-dexycorticosterone. In outline: (§3)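 V79MZh cells expressing human CYP11B1 or CYP11B2, incubated with [4-14C]-11-deoxycorticosterone as substrate; inhibitors tested at 0.2 µM.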

For a further data set, the target named is T5, CYP11B2 (Homo sapiens, UniProt P19099).
T5 sequence (P19099 whole entry): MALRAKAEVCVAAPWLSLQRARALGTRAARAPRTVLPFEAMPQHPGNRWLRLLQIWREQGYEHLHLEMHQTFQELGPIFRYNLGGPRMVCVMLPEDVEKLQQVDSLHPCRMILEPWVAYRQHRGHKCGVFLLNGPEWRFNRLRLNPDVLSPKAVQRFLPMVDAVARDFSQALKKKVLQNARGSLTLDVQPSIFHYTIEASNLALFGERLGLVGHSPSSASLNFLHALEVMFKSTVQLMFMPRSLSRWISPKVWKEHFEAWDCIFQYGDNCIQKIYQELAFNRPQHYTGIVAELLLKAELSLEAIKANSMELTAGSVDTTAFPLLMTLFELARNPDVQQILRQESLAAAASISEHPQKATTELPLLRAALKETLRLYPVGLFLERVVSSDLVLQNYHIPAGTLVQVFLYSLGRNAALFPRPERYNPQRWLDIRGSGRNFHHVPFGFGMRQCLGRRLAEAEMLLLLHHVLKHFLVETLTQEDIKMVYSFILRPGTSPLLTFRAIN
As to the kind of experiment: Inhibition of human CYP11B2 at 0.2 uM using [4-14C]-11-dexycorticosterone as a substrate. Conditions: probe [4-14C]-11-dexycorticosterone. In outline:
as §3

Data set [2] concerns Rattus norvegicus. As to the kind of experiment: Reduction in plasma testosterone level in Wistar rat at 50 mg/kg, po after 1 hr. Also noted: scale not given: the % may be the effect or the level left. It is filed as functional.
Data set [3] relates to Rattus norvegicus. Description: Reduction in plasma testosterone level in Wistar rat at 50 mg/kg, po after 2 hrs. More on the design: scale not given: the % may be the effect or the level left. It is filed as functional.
Data set [4] concerns Rattus norvegicus. Description: Reduction in plasma testosterone level in Wistar rat at 50 mg/kg, po after 4 hrs. It is filed as functional. Also noted: scale not given: the % may be the effect or the level left.
Data set [5] relates to Rattus norvegicus. As to the kind of experiment: Reduction in plasma testosterone level in Wistar rat at 50 mg/kg, po after 6 hrs. It is filed as functional. Also noted: scale not given: the % may be the effect or the level left.
The subject of data set [6] is Rattus norvegicus. Description: Reduction in plasma testosterone level in Wistar rat at 50 mg/kg, po after 8 hrs. More on the design: scale not given: the % may be the effect or the level left. It is filed as functional.
The test system of data set [7] is Rattus norvegicus. As to the kind of experiment: Reduction in plasma testosterone level in Wistar rat at 50 mg/kg, po after 24 hrs. It is filed as functional. More on the design: Activity: scale not given: the % may be the effect or the level left.
The nature of data set [8]: Terminal half life in Wistar rat at 50 mg/kg, po. It is filed as ADME, organism-based. More on the design: dose 50 mg/kg, route oral. Conditions: in vivo. In outline: (§4)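 Male Wistar rats dosed orally at 50 mg/kg, or as acetate at 56 mg/kg (equivalent to 50 mg/kg parent). Plasma drug levels by LC–MS; non-compartmental analysis on mean plasma concentration–time data, values below detection limit set to zero. AUC, Cmax, tmax, terminal t1/2 and intrinsic hepatic clearance derived.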

Data set [9] is described as follows: Tmax in Wistar rat at 50 mg/kg, po. Conditions: in vivo. More on the design: dose 50 mg/kg, route oral. It is filed as ADME, organism-based. In outline: as §4
The nature of data set [10]: Cmax in Wistar rat at 50 mg/kg, po. It is filed as ADME, organism-based. Conditions: in vivo. Also noted: dose 50 mg/kg, route oral. In outline: as §4
The nature of data set [11]: AUC (0 to infinity) in Wistar rat at 50 mg/kg, po. It is filed as ADME, organism-based. More on the design: time infinity, dose 50 mg/kg, route oral. As to conditions: plasma. In outline:
as §4

Data set [12] deals with Rattus norvegicus. Description: Intrinsic clearance in Wistar rat at 50 mg/kg, po. It is filed as ADME, organism-based. More on the design: dose 50 mg/kg, route oral. As to conditions: in vivo. In outline: as §4
The target in data set [13] is T1, Steroid 17-alpha-hydroxylase/17,20 lyase. As to the kind of experiment: Inhibition of CYP17. In outline: as §1
For data set [14], the system named is Rattus norvegicus. Description: Intrinsic clearance in Wistar rat at 56 mg/kg, po. It is filed as ADME, organism-based. More on the design: dose 56 mg/kg, route oral. As to conditions: in vivo. In outline: as §4

Chain of CYP3A4 (P08684 whole entry): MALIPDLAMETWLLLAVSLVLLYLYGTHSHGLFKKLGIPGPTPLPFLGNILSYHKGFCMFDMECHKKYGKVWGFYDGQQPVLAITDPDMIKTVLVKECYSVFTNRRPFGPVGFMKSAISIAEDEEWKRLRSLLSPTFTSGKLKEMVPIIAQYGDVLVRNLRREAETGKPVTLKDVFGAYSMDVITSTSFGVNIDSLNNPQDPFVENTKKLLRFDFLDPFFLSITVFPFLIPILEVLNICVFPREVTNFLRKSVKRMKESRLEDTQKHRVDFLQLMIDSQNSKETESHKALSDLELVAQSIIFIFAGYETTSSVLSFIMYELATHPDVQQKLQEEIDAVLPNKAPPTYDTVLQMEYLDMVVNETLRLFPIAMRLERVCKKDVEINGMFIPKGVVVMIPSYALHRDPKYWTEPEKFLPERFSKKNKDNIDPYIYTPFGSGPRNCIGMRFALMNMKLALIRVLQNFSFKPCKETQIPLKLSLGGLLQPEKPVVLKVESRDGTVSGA
Chain of CYP2D6 (P10635 whole entry): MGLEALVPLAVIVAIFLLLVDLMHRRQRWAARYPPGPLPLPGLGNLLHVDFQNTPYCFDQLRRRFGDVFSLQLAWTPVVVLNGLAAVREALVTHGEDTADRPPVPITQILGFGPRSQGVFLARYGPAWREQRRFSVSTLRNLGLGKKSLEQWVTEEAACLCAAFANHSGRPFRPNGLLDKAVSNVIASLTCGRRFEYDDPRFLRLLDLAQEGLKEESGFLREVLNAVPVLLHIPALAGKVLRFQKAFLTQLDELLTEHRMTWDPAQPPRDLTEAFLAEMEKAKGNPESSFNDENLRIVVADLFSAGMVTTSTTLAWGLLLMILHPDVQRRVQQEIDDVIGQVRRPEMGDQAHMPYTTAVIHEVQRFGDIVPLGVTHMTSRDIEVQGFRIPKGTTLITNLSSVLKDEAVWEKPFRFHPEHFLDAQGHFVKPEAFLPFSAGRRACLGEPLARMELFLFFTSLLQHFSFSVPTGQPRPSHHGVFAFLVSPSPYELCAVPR

For the compound `CCC(c1ccc(-c2ccc(F)cc2)cc1)n1ccnc1` (centres undefined), half-maximal inhibition in data set [1] (IC50) required 345 nM. For the same compound, the inhibition at 1 µM was found to be 88% against CYP3A4, 97% at CYP1A2, 46% against CYP2B6 and 54% on CYP2D6. For the same compound, the inhibition at 0.2 µM at CYP11B1 and on CYP11B2 was 66% in each case. Besides, the Activity with Rattus norvegicus [2] came to 16.5%; with Rattus norvegicus [3], 11.7%; with Rattus norvegicus [4], 13.9%; with Rattus norvegicus [5], 13.9%; in the data set on Rattus norvegicus [6], 13.4%; with Rattus norvegicus [7] it was 36.7%. In [8], the half-life is 10 h. Further, in data set [9], the Tmax was 6 h. This compound yielded a Cmax in data set [10] of 3290 ng/mL. For the same compound, in [11], the AUC(0-inf) came to 70700 ng·h/mL. Also, the CL in the data set on Rattus norvegicus [12] was 12 mL/min/kg.
In the case of `CC(c1ccc2c(c1)Cc1ccccc1-2)n1ccnc1` (centres undefined), the IC50 came to 112 nM in data set [1] and 4 nM in data set [13]. For the same compound, the inhibition at 1 µM against CYP3A4 amounted to 89%; against CYP1A2 it was 98%.
In the case of `CC(=O)O[C@H]1CC[C@@]2(C)C(=CC[C@@H]3[C@@H]2CC[C@]2(C)C(c4cccnc4)=CC[C@@H]32)C1` [ABIRATERONE ACETATE], the Activity with Rattus norvegicus [2] came out at 92.5%; in the data set on Rattus norvegicus [3], 44%; in the data set on Rattus norvegicus [4] it was 43.5%; in the data set on Rattus norvegicus [5] it was 43.3%; in the data set with Rattus norvegicus [6], 35.6%. In the data set with Rattus norvegicus [7], the “relative plasma testosterone level” value came out at 476%. Also, in the data set with Rattus norvegicus [14], the CL came to 187 mL/min/kg.
